From ChEMBL document CHEMBL4130408, “Photoactivation provides a mechanistic explanation for pan-assay interference behaviour of 2-aminopyrroles in lipoxygenase inhibition” (Eur J Med Chem, 2017)

Target: T1, Polyunsaturated fatty acid lipoxygenase ALOX15 (Homo sapiens) (UniProt P16050)
T1 sequence (whole entry): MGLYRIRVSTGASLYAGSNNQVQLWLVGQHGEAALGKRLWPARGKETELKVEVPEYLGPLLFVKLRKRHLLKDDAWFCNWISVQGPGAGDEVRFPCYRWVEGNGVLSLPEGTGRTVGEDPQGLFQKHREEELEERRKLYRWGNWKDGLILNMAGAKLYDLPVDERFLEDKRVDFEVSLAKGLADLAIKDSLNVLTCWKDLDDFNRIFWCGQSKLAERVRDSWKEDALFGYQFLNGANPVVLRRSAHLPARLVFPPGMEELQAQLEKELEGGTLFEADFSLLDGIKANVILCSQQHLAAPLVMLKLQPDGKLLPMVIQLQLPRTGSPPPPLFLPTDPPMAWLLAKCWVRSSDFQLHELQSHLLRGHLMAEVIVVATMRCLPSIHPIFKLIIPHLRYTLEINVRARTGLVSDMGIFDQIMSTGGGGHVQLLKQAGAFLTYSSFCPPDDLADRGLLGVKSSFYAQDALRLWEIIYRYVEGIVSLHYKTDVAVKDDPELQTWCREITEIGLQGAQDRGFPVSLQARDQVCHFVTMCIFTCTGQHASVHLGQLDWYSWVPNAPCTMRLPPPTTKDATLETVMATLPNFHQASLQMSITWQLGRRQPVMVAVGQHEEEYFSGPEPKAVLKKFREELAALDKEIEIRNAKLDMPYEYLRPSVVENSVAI
Experiment: Inhibition of recombinant human 15-LOX-1 expressed in Escherichia coli BL21(DE3) assessed as residual activity at 50 uM using linoleic acid as substrate preincubated for 10 mins followed by substrate addition
Outline: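 h-15-LOX-1 (1:100 enzyme stock, 1:400 final) preincubated 10 min at room temperature with inhibitor in 25 mM HEPES pH 7.4, then linoleic acid added to 25 µM final (inhibitor 50 µM final). 13(S)-HpODE formation read as A234 over time, rate taken from linear part within first 16 min; no-inhibitor = 100%, no-enzyme = 0%. Triplicate.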

Row | Compound | Activity [%]
1 | COc1ccc2cccc(-c3c(C(=O)c4ccc(Br)cc4)[nH]c(N)c3C(=O)NC3CCCCC3)c2c1 | 34
2 | CN(C)c1ccc(-c2c(C(=O)c3ccccc3)[nH]c(N)c2C(N)=O)cc1 | 103
3 | Nc1[nH]c(C(=O)c2ccccc2)c(-c2ccc(Cl)cc2)c1C(=O)c1ccc(Cl)cc1 | 100
4 | NC(=O)c1c(N)[nH]c(C(=O)c2ccccc2)c1-c1ccccc1 | 116
5 | Nc1[nH]c(C(=O)c2ccccc2)c(-c2ccc(Br)cc2)c1C(=O)c1cccs1 | 81.3
6 | Nc1[nH]c(C(=O)c2ccccc2)c(-c2cccc3ccccc23)c1C(=O)NCc1ccc(F)c(F)c1 | 62.2
7 | COc1ccc(-c2c(C(=O)c3ccccc3)[nH]c(N)c2C(=O)c2c[nH]c3ccccc23)cc1OC | 82.5
8 | CC(C)(C)C(=O)c1c(N)[nH]c(C(=O)c2ccccc2)c1-c1ccccc1Br | 82.9
9 | COc1ccc(C(=O)c2[nH]c(N)c(C(=O)NCCc3ccc(Cl)cc3Cl)c2-c2ccccc2Br)cc1 | 86.4
10 | Nc1[nH]c(C(=O)c2ccccc2)c(-c2ccc3ccccc3c2)c1C(=O)NC1CC1 | 83.5
11 | Nc1[nH]c(C(=O)c2ccccc2)c(-c2ccncc2)c1C(=O)NCc1ccc(Cl)cc1 | 86.6
12 | COc1ccc(-c2c(C(=O)c3ccccc3)[nH]c(N)c2C(=O)NC2CC2)cc1OC | 90.2
13 | COc1ccc(-c2c(C(=O)c3ccccc3)[nH]c(N)c2C(=O)NCc2ccccc2)cc1OC | 90.7
14 | Nc1[nH]c(C(=O)c2ccccc2)c(-c2ccccc2[N+](=O)[O-])c1C(=O)NCCc1c[nH]c2ccccc12 | 98.1
15 | COc1ccc(-c2c(C(=O)c3ccccc3)[nH]c(N)c2C(=O)NCCc2c[nH]c3ccccc23)cc1 | 35.3
16 | Nc1[nH]c(C(=O)c2ccccc2)c(-c2cccc(Br)c2)c1C(=O)c1ccccc1 | 61.2
17 | Nc1[nH]c(C(=O)c2ccc(Br)cc2)c(-c2ccc(Cl)c(Cl)c2)c1C(=O)NCCc1c[nH]c2ccccc12 | 50
18 | NC(=O)c1c(N)[nH]c(C(=O)c2ccccc2)c1-c1ccccc1Br | 87.4
19 | Cc1ccc([C@H](C)NC(=O)c2c(N)[nH]c(C(=O)c3ccccc3)c2-c2cc(Cl)cc(Cl)c2)cc1 | 77.3
20 | Nc1[nH]c(C(=O)c2ccccc2)c(-c2cccnc2)c1C(=O)NCCc1ccc(Cl)cc1Cl | 99.9
21 | COc1ccc(C(=O)c2[nH]c(N)c(C(=O)NCCc3c[nH]c4ccccc34)c2-c2ccc(Cl)cc2Cl)cc1 | 64.5
22 | COc1ccc(C(=O)c2[nH]c(N)c(C(=O)NCCc3c[nH]c4ccccc34)c2-c2ccc(Cl)c(Cl)c2)cc1 | 41.9
23 | Nc1[nH]c(C(=O)c2ccccc2)c(-c2ccc(F)cc2)c1C(=O)c1c[nH]c2ccccc12 | 116
24 | NC(=O)c1c(N)[nH]c(C(=O)c2ccccc2)c1-c1cccnc1 | 99.1
25 | Nc1[nH]c(C(=O)c2ccccc2)c(-c2ccncc2)c1C(=O)NCc1cccc2ccccc12 | 95.1
26 | Nc1[nH]c(C(=O)c2ccccc2)c(-c2cccc3ccccc23)c1C(=O)c1ccccc1 | 108

Row | Compound | Activity [%]
27 | Cc1ccc(S(=O)(=O)n2c(-c3ccccc3)cc(C(=O)NC3CC3)c2N)cc1 | 92.2
28 | Nc1[nH]c(C(=O)c2ccccc2)c(-c2cccc3ccccc23)c1C(=O)NCc1ccccc1 | 92.5
29 | Nc1[nH]c(C(=O)c2ccccc2)c(-c2ccc([N+](=O)[O-])cc2)c1C(=O)NCCc1c[nH]c2ccccc12 | 54.3
30 | CCCCCCCCCCCCCCNC(=O)c1c(N)[nH]c(C(=O)c2ccc(Br)cc2)c1-c1ccc(Br)cc1 | 99.2
31 | Nc1[nH]c(C(=O)c2ccccc2)c(-c2ccccc2C(F)(F)F)c1C(=O)NCc1cccc2ccccc12 | 85
32 | Nc1[nH]c(C(=O)c2ccccc2)c(-c2ccccc2Cl)c1C(=O)NCCc1c[nH]c2ccccc12 | 98.2
33 | CC(C)(C)C(=O)c1c(N)[nH]c(C(=O)c2ccccc2)c1-c1ccc(F)cc1 | 91.4
34 | COc1ccc(CCNC(=O)c2c(N)[nH]c(C(=O)c3ccccc3)c2-c2ccc(N(C)C)cc2)cc1 | 66.4
35 | COc1ccc(C(=O)c2[nH]c(N)c(C(=O)NCCc3c[nH]c4ccccc34)c2-c2ccc(Cl)cc2)cc1 | 68.1
36 | Nc1[nH]c(C(=O)c2ccccc2)c(-c2ccccn2)c1C(=O)c1c[nH]c2ccccc12 | 104
37 | Nc1[nH]c(C(=O)c2ccccc2)c(-c2ccc(Cl)cc2Cl)c1C(=O)NCCc1c[nH]c2ccccc12 | 22.8
38 | Nc1[nH]c(C(=O)c2ccccc2)c(-c2cccc3ccccc23)c1C(=O)c1ccc(Br)cc1 | 107
39 | Nc1[nH]c(C(=O)c2ccccc2)c(-c2ccc(Cl)cc2[N+](=O)[O-])c1C(=O)NCCc1c[nH]c2ccccc12 | 72.5
40 | CCCCCCNC(=O)c1c(N)[nH]c(C(=O)c2ccccc2)c1-c1ccc(O)cc1 | 90.8
41 | COC(=O)c1c(N)[nH]c(C(=O)c2ccccc2)c1-c1ccc(Cl)cc1 | 96
42 | N#Cc1c(N)[nH]c(C(=O)c2ccccc2)c1-c1ccccc1Br | 62.3
43 | Nc1[nH]c(C(=O)c2ccccc2)c(-c2cccc3ccccc23)c1C(=O)c1c(-c2ccccc2)[nH]c2ccccc12 | 89.9
44 | CC(C)(C)C(=O)c1c(N)[nH]c(C(=O)c2ccccc2)c1-c1cc2ccccc2nc1Cl | 104
45 | NC(=O)c1c(N)[nH]c(C(=O)c2ccccc2)c1-c1ccccn1 | 82.1
46 | Nc1[nH]c2ccccc2c1C(=O)NC1CC1 | 126
47 | Nc1[nH]c(C(=O)c2ccccc2)c(-c2ccc(Br)cc2)c1C(=O)c1ccccc1 | 63.2
48 | Nc1[nH]c(C(=O)c2ccccc2)c(-c2ccccc2)c1C(=O)NCCc1c[nH]c2ccccc12 | 63.2
49 | Nc1[nH]c(C(=O)c2ccccc2)c(-c2ccc(Cl)cc2)c1C(=O)NCCc1c[nH]c2ccccc12 | 84.7
50 | Nc1[nH]c(C(=O)c2ccccc2)c(-c2ccccc2Cl)c1C(=O)c1ccccc1 | 70.9
51 | Nc1[nH]c(C(=O)c2ccc(Br)cc2)c(-c2ccc(Br)cc2)c1C(=O)N1CCOCC1 | 87
52 | Nc1[nH]c(C(=O)c2ccccc2)c(-c2cccnc2)c1C(=O)NCCc1c[nH]c2ccccc12 | 82.5

Row | Compound | Activity [%]
53 | Nc1[nH]c(C(=O)c2ccc(Cl)cc2)c(-c2ccc(Br)cc2)c1C(=O)c1c[nH]c2ccc(F)cc12 | 96.2
54 | Nc1[nH]c(C(=O)c2ccc(Cl)cc2)c(-c2ccc(Br)cc2)c1C(=O)NCCc1c[nH]c2ccccc12 | 53.3
55 | Nc1[nH]c(C(=O)c2ccccc2)c(-c2ccc(Br)cc2)c1C(=O)NC1CCCCC1 | 87.5
56 | Cc1ccc([C@@H](C)NC(=O)c2c(N)[nH]c(C(=O)c3ccccc3)c2-c2ccccc2C(F)(F)F)cc1 | 96.4
57 | Nc1[nH]c(C(=O)c2ccccc2)c(-c2cccc3ccccc23)c1C(=O)NCc1ccc(Cl)cc1Cl | 115
58 | Nc1[nH]c(C(=O)c2ccccc2)c(-c2ccccc2C(F)(F)F)c1C(=O)NCCc1cccs1 | 91.5
59 | Cc1ccccc1-c1c(C(=O)c2ccccc2)[nH]c(N)c1C(=O)NCCc1c[nH]c2ccccc12 | 62.5
60 | NC(=O)c1c(N)[nH]c(C(=O)c2ccccc2)c1-c1ccc2ccccc2c1 | 79.1
61 | COc1ccc2cccc(-c3c(C(=O)c4ccc(Br)cc4)[nH]c(N)c3C(=O)NCc3ccc(-c4ccccc4)cc3)c2c1 | 115
62 | Nc1[nH]c(C(=O)c2ccc(Br)cc2)c(-c2ccccc2)c1C(=O)NCCc1c[nH]c2ccccc12 | 69
63 | Nc1[nH]c(C(=O)c2ccccc2)c(-c2ccc3c(c2)OCO3)c1C(=O)NCCc1c[nH]c2ccccc12 | 62.7
64 | COc1cc(-c2c(C(=O)c3ccccc3)[nH]c(N)c2C(N)=O)ccc1F | 110
65 | NC(=O)c1c(N)[nH]c(C(=O)c2ccccc2)c1-c1cccc2ccccc12 | 69.2
66 | Nc1[nH]c(C(=O)c2ccccc2)c(-c2ccc(Cl)cc2Cl)c1C(=O)c1ccc(Br)cc1 | 88.3
67 | Nc1[nH]c2cc(C(F)(F)F)ccc2c1C(=O)NC1CCCCC1 | 125
68 | CC(NC(=O)c1c(N)[nH]c(C(=O)c2ccc(Cl)cc2)c1-c1ccc(Br)cc1)c1cccc2ccccc12 (stereo not drawn) | 122
69 | Nc1[nH]c(C(=O)c2ccccc2)c(-c2ccc(F)cc2)c1C(=O)NCCc1c[nH]c2ccccc12 | 59.6
70 | COc1ccc2cccc(-c3c(C(=O)c4ccc(Br)cc4)[nH]c(N)c3C(=O)NCc3ccc(F)c(F)c3)c2c1 | 86.3
71 | Cc1ccccc1-c1c(C(=O)c2ccccc2)[nH]c(N)c1C(=O)c1ccc(Cl)cc1 | 94.9
72 | Nc1[nH]c2ccccc2c1C(=O)NCCc1ccc(Cl)cc1Cl | 104
73 | N#Cc1c(N)[nH]c(C(=O)c2ccccc2)c1-c1ccc(Br)cc1 | 63.4
74 | Nc1[nH]c(C(=O)c2ccccc2)c(-c2ccncc2)c1C(=O)NC1CC1 | 91
75 | Nc1[nH]c(C(=O)c2ccccc2)c(-c2ccccc2C(F)(F)F)c1C(=O)NCCc1c[nH]c2ccccc12 | 45.5
76 | CCCCNC(=O)c1c(N)[nH]c(C(=O)c2ccc(F)cc2)c1-c1ccc(Cl)cc1C | 107
77 | Nc1[nH]c(C(=O)c2ccccc2)c(-c2cccc3ccccc23)c1C(=O)c1cccs1 | 73.7
78 | NC(=O)c1c(N)[nH]c(C(=O)c2ccccc2)c1-c1ccccc1C(F)(F)F | 93.6
